Assay results: PubChem BioAssay
The source made the active and inactive calls.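 How the source made its calls, unless noted: active means mean duplicate potentiation above the buffer control mean plus 5 SD of buffer wells; inactive means the rest.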

How the values were obtained:
[1] = nonspecific flux increase, KCNQ1-free cells – parental CHO cells, counter-screen for KCNQ1 potentiator project (AID 493006;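 active means duplicate-averaged activation above buffer control mean plus 5 SD of those controls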;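 on activation: fluorescence ratio of max minus min over baseline after K+ and Tl+ depolarization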); conditions: parental CHO-K1 cells, FluxOR thallium flux, at 10 µM; active compounds read high
Procedure, shortened: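 Benchmarks – buffer and R-L3 controls · Assay system – untransfected host CHO-K1 cells with FluxOR thallium dye · Measure – fluorescence change ratio scaled 0% buffer, 100% R-L3 · Technique – kinetic thallium-flux fluorescence · Timing – overnight 37 °C plating, 90 min RT dye, 20 min compound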

[2] = target: Potassium voltage-gated channel subfamily KQT member 1 (Homo sapiens) (UniProt P51787); test: enhancement of KCNQ1 channel thallium flux – FluxOR thallium flux, CHO cells, duplicates, confirmation (AID 493007;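 active means potentiation averaged over duplicate wells exceeding buffer-only control mean by more than 3 SD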;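 on outcome: cells depolarized by a potassium plus thallium sulfate stimulus after compound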); conditions: KCNQ1 cell line, FluxOR thallium flux fluorescence, at 10 µM; active compounds read high, % of reference activator effect, buffer zero
Procedure, shortened: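 Material: CHO cells stably expressing the KCNQ1 potassium channel / Times: dye 90 min then compound 20 min, both at room temperature / Detection: kinetic thallium influx fluorescence with FluxOR dye, 10 s baseline, 110 s post-stimulus / Benchmarks: buffer-only wells as 0% and R-L3 activator as 100% / Replicates: each compound tested in duplicate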

[3] = target: Potassium voltage-gated channel subfamily KQT member 2 (Rattus norvegicus) (UniProt O88943); test: KCNQ2 thallium flux enhancement – KCNQ2-CHO-K1 cells, selectivity assay for KCNQ1 potentiator project (AID 493009); conditions: FluxOR thallium flux fluorescence, at 10 µM; active compounds read high, scaled: buffer 0, activator control 100;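 further: assay conditions were tuned for KCNQ1 rather than KCNQ2 modulators; signal is max minus min fluorescence divided by baseline after thallium stimulus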
[4] = target: Potassium voltage-gated channel subfamily KQT member 1 (Homo sapiens) (UniProt P51787); test: KCNQ1 activators by electrophysiology – IonWorks patch clamp, KCNQ1-CHO cells, orthogonal assay for KCNQ1 potentiator project, confirmation (AID 493184;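 active means current rise at least 3 SD above the untreated control mean in each of two repeat wells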;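 on current potentiation: percent change of the same well's current before compound addition so 0% = no change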); conditions: automated patch clamp current, at 10 µM; active compounds read high
Procedure, shortened: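 Probe or stimulus: depolarizing pulse to +40 mV from -90 mV; Material: CHO cells carrying KCNQ1; Compound: one dose, 10 µM final; Signal: automated voltage clamp, amphotericin B perforated patch; Read-out basis: percent current increase versus pre-compound level; Buffer or medium: pH 7.4 external bath; Replication: duplicates.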

Chain of Potassium voltage-gated channel subfamily KQT member 1 (Homo sapiens) (P51787 whole entry, looked up): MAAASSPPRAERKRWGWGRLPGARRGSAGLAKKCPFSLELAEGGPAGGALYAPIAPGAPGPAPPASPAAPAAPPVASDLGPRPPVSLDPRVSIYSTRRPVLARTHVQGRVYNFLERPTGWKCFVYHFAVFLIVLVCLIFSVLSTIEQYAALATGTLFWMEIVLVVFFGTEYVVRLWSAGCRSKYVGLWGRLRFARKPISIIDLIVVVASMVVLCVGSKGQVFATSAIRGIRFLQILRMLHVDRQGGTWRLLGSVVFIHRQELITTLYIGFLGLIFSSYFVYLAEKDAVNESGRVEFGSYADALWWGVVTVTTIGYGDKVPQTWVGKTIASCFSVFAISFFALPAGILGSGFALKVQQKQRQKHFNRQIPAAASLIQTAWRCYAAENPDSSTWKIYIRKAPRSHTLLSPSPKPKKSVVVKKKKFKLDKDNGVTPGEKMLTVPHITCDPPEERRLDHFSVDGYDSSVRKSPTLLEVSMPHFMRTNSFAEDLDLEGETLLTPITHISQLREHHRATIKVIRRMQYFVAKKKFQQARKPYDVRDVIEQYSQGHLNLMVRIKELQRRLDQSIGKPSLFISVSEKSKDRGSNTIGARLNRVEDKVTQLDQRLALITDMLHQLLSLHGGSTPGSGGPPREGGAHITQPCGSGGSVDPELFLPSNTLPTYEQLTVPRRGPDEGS
Chain of Potassium voltage-gated channel subfamily KQT member 2 (Rattus norvegicus) (O88943 whole entry, looked up): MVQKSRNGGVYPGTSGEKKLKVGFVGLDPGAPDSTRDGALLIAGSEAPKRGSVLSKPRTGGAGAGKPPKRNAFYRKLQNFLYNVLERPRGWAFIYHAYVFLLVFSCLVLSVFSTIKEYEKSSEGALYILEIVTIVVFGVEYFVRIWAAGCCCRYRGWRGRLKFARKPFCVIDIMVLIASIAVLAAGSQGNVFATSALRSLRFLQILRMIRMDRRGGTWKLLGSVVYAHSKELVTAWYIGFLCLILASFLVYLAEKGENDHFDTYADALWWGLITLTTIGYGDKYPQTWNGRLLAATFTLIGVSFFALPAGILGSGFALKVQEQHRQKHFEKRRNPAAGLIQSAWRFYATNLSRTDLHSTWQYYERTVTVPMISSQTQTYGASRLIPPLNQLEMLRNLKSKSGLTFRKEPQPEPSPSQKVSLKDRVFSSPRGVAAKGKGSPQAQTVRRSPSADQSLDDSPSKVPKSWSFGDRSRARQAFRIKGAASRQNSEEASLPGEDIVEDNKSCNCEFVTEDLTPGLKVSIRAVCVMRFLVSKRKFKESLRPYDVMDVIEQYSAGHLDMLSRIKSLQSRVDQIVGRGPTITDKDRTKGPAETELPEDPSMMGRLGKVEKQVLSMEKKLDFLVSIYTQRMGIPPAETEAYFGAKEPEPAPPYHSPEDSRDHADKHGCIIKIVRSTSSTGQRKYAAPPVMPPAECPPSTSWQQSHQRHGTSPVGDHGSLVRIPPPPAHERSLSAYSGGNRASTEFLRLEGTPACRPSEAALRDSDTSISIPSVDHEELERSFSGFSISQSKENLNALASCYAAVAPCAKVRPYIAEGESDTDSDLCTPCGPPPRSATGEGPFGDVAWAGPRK

Compound	outcome [1]	outcome [2]	potentiation [3]	outcome [4]	outcome [3]	activation [1]	potentiation [2]	current potentiation [4]
O=[N+]([O-])c1ccc(Nc2ccc(Cl)cc2)nc1	inactive	inactive	166% (active)	inactive				
CC1(N2CCCCC2)CC2(O)C(=[N+]1[O-])CCC/C2=N\O (stereo not given)	inactive	inactive		inactive	inactive			
CN1c2ccccc2C(O)=C(C(=S)Nc2ccc(Cl)cc2)S1(=O)=O		inactive	146% (active)	inactive		139% (active)		
C=CCn1c(O)c(N=NC(=S)Nc2cccc(OC)c2)c2ccccc21			271% (active)	inactive		186% (active)	85.5% (active)	
Nc1nc(N)c2sc3nc4c(cc3c2n1)CCC4	inactive	inactive		inactive	inactive			
O=C(CCOc1ccccc1)Nc1ccnn1C1CCN(Cc2ccc(CO)o2)CC1	inactive	inactive		inactive	inactive			
Cc1sc(NC(=O)CS(=O)(=O)c2ccccc2)c(C#N)c1C	inactive	inactive		inactive	inactive			
C=CCn1c(O)c(N=NC(=S)Nc2ccccc2F)c2cc(S(=O)(=O)N3CCOCC3)ccc21	inactive			inactive	inactive		26.5% (active)	
CC(C)Cc1ccc(C(C)C(=O)Nc2ccc(O)cc2)cc1 (stereo not given)	inactive	inactive		inactive	inactive			
Cc1ccc(-c2csc3nc[nH]c(=S)c23)cc1C			222% (active)	inactive		223% (active)	56.5% (active)	
O=C(Nc1nnc(C2=COCCO2)o1)c1ccc(Br)cc1			169% (active)	inactive		142% (active)	18% (active)	
COc1cccc(NC(=O)NCC2CCN(Cc3ccc(F)cc3)CC2)c1	inactive	inactive		inactive	inactive			
Cc1cc(C(=O)NN)n[nH]1	inactive	inactive		inactive	inactive			
CCOC(=O)c1c(NC(=S)NC)sc2c1CC(C)(C)SC2			444% (active)	inactive		498% (active)	126% (active)	
O=C(NCc1cccc(Cl)c1)c1cccc(OC2CCN(C(=O)C3CC3)CC2)c1	inactive	inactive		inactive	inactive			
COc1cc(/C=C2\C(=O)N(C)C(=S)N2C)ccc1O	inactive	inactive		inactive	inactive			
CC1CCN(C(=S)NC(=O)c2ccc(C(C)(C)C)cc2)CC1			284% (active)	inactive		165% (active)	85.5% (active)	
CCc1ccc2nc(N(CCCN(C)C)C(=O)c3ccc(S(=O)(=O)N4CCCc5ccccc54)cc3)sc2c1	inactive	inactive		inactive	inactive			
C/C(=N\NC(=O)c1cc2ccccc2cc1O)c1cc2ccccc2o1			746% (active)	inactive		706% (active)	478% (active)	
C/C(=N\NS(=O)(=O)c1ccc(Br)cc1)c1cccs1	inactive	inactive		inactive	inactive			

Compound	outcome [1]	outcome [2]	potentiation [3]	outcome [4]	outcome [3]	activation [1]	potentiation [2]	current potentiation [4]
Cc1cccc(-n2c(C)cc(/C=N/NC(N)=S)c2C)c1	inactive	inactive		inactive	inactive			
O=C(COc1ccccc1F)Nc1ccc(S(=O)(=O)NCc2ccco2)cc1	inactive	inactive		inactive	inactive			
CCN(CC)C(=S)NC(=O)c1ccc(Cl)cc1Cl			196% (active)	inactive		226% (active)	50% (active)	
Nc1c(-c2ccccc2)cnc2c(-c3ccccc3)cnn12	inactive	inactive		inactive	inactive			
COCCCN=C1NN=C(c2cc(C)n(-c3ccccc3F)c2C)CS1	inactive	inactive		inactive	inactive			
CC(NC(=O)CS(=O)(=O)c1ccccc1)c1ccccc1 (stereo not given)	inactive	inactive		inactive	inactive			
Cc1cccc(-c2n[nH]c(=S)n2/N=C/c2cccs2)c1			149% (active)	inactive		138% (active)	22.5% (active)	
Cc1cc(/C=N/NC(=O)CC#N)c(C)n1-c1ccc([N+](=O)[O-])cc1	inactive	inactive		inactive	inactive			
CCOc1ccc(-n2cc(C(=O)Nc3cccc(C)n3)c3cc(OC)c(OC)cc3c2=O)cc1	inactive	inactive		inactive	inactive			
C=CCNC(=S)Nc1sc2c(c1C(=O)OCC)CC(C)(CC)OC2 (stereo not given)			254% (active)	inactive		318% (active)	49.5% (active)	
Cc1nc2c(c3c1[nH]c1ccccc13)C(=O)CC(C)(C)C2	inactive	inactive		inactive	inactive			
O=C(NN1C(=O)C2C(c3ccccc3)C=CC(c3ccccc3)C2C1=O)c1ccncc1 (stereo not given)			152% (active)	inactive		176% (active)	18% (active)	
O=C(CSc1ccc2ccccc2n1)Nc1ccc(N2CCOCC2)cc1	inactive	inactive		inactive	inactive			
CCCC(=O)n1nc(-c2ccccc2)nc1N	inactive	inactive		inactive	inactive			
Cc1nn(-c2ccccc2)c(Cl)c1/C=N\NC(=O)c1cncc(Br)c1	inactive	inactive		inactive	inactive			
Cc1sc(-n2c(C)cc(/C=N/n3cnnc3)c2C)c(C#N)c1C	inactive			inactive	inactive		17.5% (active)	
COc1ccc(S(=O)(=O)Nc2cccc3ccc(O)cc23)cc1	inactive	inactive		inactive	inactive			
CC(=O)c1ccc(OCc2cc(C(=O)N(C)Cc3nc4c(C)cccc4[nH]3)no2)cc1	inactive			inactive	inactive		18% (active)	
COc1ccc(-c2cc(C(=O)Nc3c(Cl)cc(Cl)cc3Cl)c3ccccc3n2)cc1OC	inactive	inactive		inactive	inactive			
COc1ccc(C(=O)c2cc([N+](=O)[O-])ccc2N2CCOCC2)cc1	inactive	inactive		inactive	inactive			

Compound	outcome [1]	outcome [2]	potentiation [3]	outcome [4]	outcome [3]	activation [1]	potentiation [2]	current potentiation [4]
CC(/C=C1\SC(=S)N(NS(=O)(=O)c2ccccc2)C1=O)=C\c1ccccc1			318% (active)	inactive		304% (active)	157% (active)	
O=C(Nc1nnc(-c2ccc3c(c2)CCCC3)o1)c1ccc(Cl)cc1Cl			442% (active)	inactive		374% (active)	176% (active)	
COc1ccc(NC(=O)CCCSc2nc(-c3ccco3)cc(C(F)(F)F)n2)cc1OC	inactive	inactive		inactive	inactive			
OC1(c2ccc(Br)cc2)CCNCC1	inactive	inactive		inactive	inactive			
Cc1cccc(NC(=S)NNC(=O)c2csc3c2CCC(C)C3)c1 (stereo not given)			248% (active)	inactive		193% (active)	86% (active)	
Cc1cc(NC(c2cccnc2)c2c(C)[nH]c3ccccc23)no1 (stereo not given)	inactive	inactive		inactive	inactive			
C=CCn1c(O)c(N=NC(=S)Nc2cccc(C)c2)c2ccccc21			286% (active)	inactive		225% (active)	77% (active)	
CCN(CC)S(=O)(=O)c1cc(OC)ccc1N=Nc1ccc(O)c2ncccc12	inactive		148% (active)	inactive			37.5% (active)	
O=c1[nH]cc(S(=O)(=O)c2ccccc2)[nH]1	inactive	inactive		inactive	inactive			
CCC1(C)Cc2c(sc3nc(SC)[nH]c(=S)c23)CO1 (stereo not given)			534% (active)	inactive		550% (active)	194% (active)	
O=C(CN1C(=O)CNC1=O)Nc1cccc(C(F)(F)F)c1	inactive	inactive		inactive	inactive			
COc1ccccc1C(=O)NNC(=O)C(=O)Nc1ccc(C)cc1			593% (active)	inactive		534% (active)	182% (active)	
COCCCNC(=O)CC(NS(=O)(=O)c1ccc(F)cc1)c1ccc(OC)cc1 (stereo not given)	inactive	inactive		inactive	inactive			
OC(CNC1CCCCC1)COCCOc1ccc(Br)cc1 (stereo not given)	inactive	inactive		inactive	inactive			
O=C(NC(=S)Nc1ccc(N2CCOCC2)c(Cl)c1)c1sc2ccccc2c1Cl	inactive			inactive	inactive		35.5% (active)	
Cc1nn(C)c(C(=O)NC(=S)Nc2ccc([N+](=O)[O-])cc2)c1Cl			196% (active)	inactive		166% (active)	72% (active)	
Fc1ccc(/C=N/NC(=S)Nc2ccc(Cl)cc2)cc1F	inactive	inactive		inactive	inactive			
C=CCn1c(O)c(N=NC(=S)Nc2ccccc2F)c2ccccc21			416% (active)	inactive		352% (active)	212% (active)	
COc1ccc(-c2csc(NC(=O)C3=NN(c4ccccc4)C(=O)CC3)n2)cc1	inactive				inactive		146% (active)	101% (active)
N#Cc1cn(CC(=O)NCC2CCCO2)c2ccccc12 (stereo not given)	inactive	inactive		inactive	inactive			
